Data: article PMC12089494 (Nature Communications, 2025)
≈ marks a conversion by molar mass, not a printed value. Where two headings read alike, the source gives them in different places.

Tests used:
[1] = cited from earlier work
[2] = SPIP in GF rats mono-colonized with BTWT/BFWT or BTΔSPT/BFΔSPT; assay type: in vivo, Wistar rats; details: for Peff plateau: SPIP 30 mg/L NAC
Procedure, shortened: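 Germ-free Wistar rats (6-week-old) fed a fat-free diet (0% kcal fat, 76% carbohydrate, 24% protein) containing only PAA for 12 weeks. Wild-type or SPT-deleted Bacteroides strains, grown anaerobically at 37 °C in BHI with […] cysteine and resuspended in oxygen-free PBS, then given with the diet (10⁸ CFU/μL of PBS per rat, three times weekly) for 8 weeks. In situ single-pass perfusion and Peff determination followed.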

[3] = cited from earlier work; remark: listed apart in the source
[4] = Single-pass intestinal perfusion; assay type: in vivo, Wistar rats
Procedure, shortened: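 Male Wistar germ-free and age-matched SPF rats (6-week-old, 250–300 g), n = 6 per group. Fasted 12 h with free water, anaesthetised with intramuscular ketamine-xylazine (80 mg/kg and 20 mg/kg), kept on a heated surface at 37 ± 1 °C. Intestine perfused single-pass in situ for 2 h, sampled at 15-min intervals, and Peff determined. Perfused and unperfused segments were collected for microbiological detection.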

Peff plateau ([2]; GF^BFΔSPT rats): 1.417 × 10^–4 cm/s | Peff increase than GF^BTWT and GF^BFWT littermates ([2]; GF^BTΔSPT and GF^BFΔSPT rats vs wild-type colonized): approximately with the two-fold increase | Peff plateau ([2]; GF^BTΔSPT rats): 1.216 × 10^–4 cm/s | Peff plateau ([4]; GF rats, SPIP): 1.446 × 10^–4 cm/s | Peff increase in GF rats than SPF controls ([4]; GF vs SPF rats): two-fold increase
Structure (SMILES): CC(=O)N[C@@H](CS)C(=O)O [NAC, N-Acetylcysteine]
aqueous solubility [1]: 163.9 mg/mL (≈ 1000 mM) | aqueous solubility ([1]; pH 7.4): 163.9 mg/mL (≈ 1000 mM) | within-study coefficients of variability (CVs) ([3]; different populations): 35-45% | tmax ([3]; oral dose of NAC 400 mg, reduced form): 30 min | Bio-availability, reduced form ([3]; oral dose of NAC 400 mg): 4.0% | Bio-availability, total drug ([3]; oral dose of NAC 400 mg): 9.1% | Cmax of the reduced form ([3]; oral dose of NAC 400 mg): 3.47 mg/L
